Results from ChEMBL document CHEMBL1799922, “Synthesis and antimycobacterial activity of prodrugs of indeno[2,1-c]quinoline derivatives” (Eur J Med Chem, 2011).
Converted amounts (≈) assume the structure as drawn.

Legend:
[1] = test system: Mycobacterium tuberculosis; assay: Antimicrobial activity against Mycobacterium tuberculosis H37Rv ATCC 27294 after 16 to 24 hrs by microplate alamar blue assay; assay type: functional
In short: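 M. tuberculosis H37Rv inoculum 2×10^5 cfu/mL (100 µL) added to twofold dilutions in Middlebrook 7H12 medium; final test range 128 µM to 0.5 µM from 12.8 mM DMSO stocks. Incubated 37 °C; day 7 Tween 80 plus Alamar Blue added, further 16-24 h at 37 °C. Fluorescence ex 530/em 590 nm; MIC = lowest concentration giving >90% fluorescence reduction versus replicate bacteria-only controls. Rifampin, isoniazid controls.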

[2] = Cytotoxicity against human U937 cells assessed as cell viability at 1.25 ug/ml after 72 hrs by MTT assay; assay type: cell-based, U-937; conditions: read-out: Activity
In short: (§1)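 U937 human monocytic cells plated at 1 × 10^5 cells/mL and allowed to adhere for 1 h at 37 °C in 5% CO2. Non-adherent cells were washed off with RPMI 1640. Adherent cells were exposed to compound in triplicate, with medium alone as the live control and 3% Tween 20 as the dead control. MTT (5 mg/mL in PBS) was then added for 3 h at 37 °C. Formazan was dissolved in 0.4 M HCl/isopropanol and absorbance read at 600 nm. Results are expressed as % cell viability.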

[3] = Cytotoxicity against human U937 cells assessed as cell viability at 5 ug/ml after 72 hrs by MTT assay; assay type: cell-based, U-937; conditions: read-out: Activity; in short: as §1
[4] = Cytotoxicity against human U937 cells assessed as cell viability at 10 ug/ml after 72 hrs by MTT assay; assay type: cell-based, U-937; conditions: read-out: Activity; in short: as §1
[5] = Cytotoxicity against human U937 cells assessed as cell viability at 20 ug/ml after 72 hrs by MTT assay; assay type: cell-based, U-937; conditions: read-out: Activity; in short: as §1
Serum = assay: Stability of the compound in 80% human blood serum assessed as hydrolysis to 2-bromo-6-(1H-imidazol-1-yl)-7H-indeno[2,1-c]quinolin-7-one oxime at 1 mg after 24 hrs at 37 degC by LC-MS analysis; assay type: ADME, cell-free; parameters: scale not given: the % may be the effect or the level left
In short: (§2)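 Enzymatic hydrolysis: 1 mg prodrug dissolved in 1 mL ethanol, then 200 µL preheated human blood serum diluted to 80% with 0.16 M phosphate buffer (pH 7.4) was added. Samples were kept at 37 °C (24 h) and centrifuged 10 min at 10,000 rpm. Remaining prodrug in the supernatant was monitored by TLC and LC-MS. t1/2 is the time to 50% hydrolysis.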

[6] = Stability of the compound in 10% aqueous ammonia buffer at pH 8 assessed as hydrolysis to 2-bromo-6-(1H-imidazol-1-yl)-7H-indeno[2,1-c]quinolin-7-one oxime at 1 mg at 37 degC by LC-MS analysis; assay type: physicochemical; parameters: scale not given: the % may be the effect or the level left
In short: (§3)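 Chemical hydrolysis: 1 mg prodrug dissolved in 1 mL of 10% aqueous ammonia in methanol (pH 8) and held in a thermostatted water bath at 37 °C, up to 24 h. Conversion to the parent oxime was followed by TLC and LC-MS. t1/2 is the time to 50% hydrolysis.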

[7] = Half life in 10% aqueous ammonia buffer at pH 8 assessed as hydrolysis to 2-bromo-6-(1H-imidazol-1-yl)-7H-indeno[2,1-c]quinolin-7-one oxime at 37 degC by LC-MS analysis; assay type: physicochemical; in short: as §3
[8] = Octanol-water partition coefficient, log P of the compound at pH 7.4 at room temperature by UV spectrophotometric analysis; assay type: physicochemical
In short: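 Shake-flask method at room temperature: 1-octanol and phosphate buffer (pH 7.4) were pre-saturated by shaking for 24 h. Compound at 10^-4 M in equal volumes of both phases was shaken vigorously for 1 h, left to stand 15 min, then centrifuged 10 min at 10,000 rpm. UV absorbance of each phase was read at 280 nm against blanks, and P was taken as the octanol/water absorbance ratio.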

[9] = Selectivity index, ratio CC50 for human U937 cells to MIC for Mycobacterium tuberculosis H37Rv ATCC 27294; assay type: functional, U-937
[10] = Half life in human blood serum by LC-MS analysis; assay type: ADME, cell-free, Plasma; in short: as §2

SMILES	MIC [1]	viability at 72 h, 1.25 ug/ml [2]	viability at 72 h, 5 ug/ml [3]	viability at 72 h, 10 ug/ml [4]	viability at 72 h, 20 ug/ml [5]	Activity (Serum)	Activity [6]	half-life [7]	logD [8]	Selectivity Index [9]	half-life [10]
CC(C)(C)OC(=O)NCC(=O)OC1(C)c2ccccc2-c2c1c(-n1ccnc1)nc1ccc(Br)cc21 (configuration not stated)	2.03 µg/mL (≈ 3.69 µM)	90%	83%	62%	28%	Not Active	97%	24 h	1.8	6	–
CCCCC(=O)OC1(C)c2ccccc2-c2c1c(-n1ccnc1)nc1ccc(Br)cc21 (configuration not stated)	1.53 µg/mL (≈ 3.21 µM)	91%	75%	48%	4%	Not Active	90%	288 h	1.7	5.6	–
CC(=O)NCC(=O)O/N=C1\c2ccccc2-c2c1c(N1CCN(c3ccccn3)CC1)nc1ccc(Br)cc21	6 µg/mL (≈ 10.2 µM)	83%	–	77%	–	95%	95%	144 h	1.2	–	192 h
CC(C)[C@H](NC(=O)OCC1c2ccccc2-c2ccccc21)C(=O)O/N=C1\c2ccccc2-c2c1c(N1CCN(c3ccccn3)CC1)nc1ccc(Br)cc21	1.47 µg/mL (≈ 1.82 µM)	85%	89%	81%	80%	7%	96%	24 h	1.8	>27	–
CCCCCC(=O)OC1(C)c2ccccc2-c2c1c(-n1ccnc1)nc1ccc(Br)cc21 (configuration not stated)	1.6 µg/mL (≈ 3.26 µM)	85%	77%	54%	15%	Not Active	90%	288 h	1.4	6.1	–
CC(C)(C)OC(=O)N[C@H](C(=O)O/N=C1\c2ccccc2-c2c1c(N1CCN(c3ccccn3)CC1)nc1ccc(Br)cc21)C(C)(C)C	1.52 µg/mL (≈ 2.17 µM)	92%	86%	87%	82%	11%	95%	48 h	1.5	>26	–
CCCCCCC(=O)OC1(C)c2ccccc2-c2c1c(-n1ccnc1)nc1ccc(Br)cc21 (configuration not stated)	0.42 µg/mL (≈ 0.833 µM)	85%	83%	68%	54%	Not Active	86%	312 h	1.7	40.2	–
CCCCCC(=O)O/N=C1\c2ccccc2-c2c1c(-n1ccnc1)nc1ccc(Br)cc21	1.5 µg/mL (≈ 3.07 µM)	81%	–	100%	–	85%	90%	144 h	2.1	–	240 h
CCCCCCCC(=O)OC1(C)c2ccccc2-c2c1c(-n1ccnc1)nc1ccc(Br)cc21 (configuration not stated)	3.42 µg/mL (≈ 6.6 µM)	87%	72%	52%	17%	Not Active	90%	264 h	1.8	2.5	–
CCCCCCCCC(=O)OC1(C)c2ccccc2-c2c1c(-n1ccnc1)nc1ccc(Br)cc21 (configuration not stated)	1.56 µg/mL (≈ 2.93 µM)	86%	75%	71%	50%	Not Active	90%	288 h	1.6	11.4	–
CC(C)(C)OC(=O)N1CCC[C@H]1C(=O)O/N=C1\c2ccccc2-c2c1c(N1CCN(c3ccccn3)CC1)nc1ccc(Br)cc21	1.53 µg/mL (≈ 2.24 µM)	86%	75%	61%	69%	13%	95%	24 h	2.3	>26	–
CCCCCCCCCC(=O)O/N=C1\c2ccccc2-c2c1c(-n1ccnc1)nc1ccc(Br)cc21	3 µg/mL (≈ 5.5 µM)	100%	–	81%	–	90%	90%	24 h	1.4	–	144 h
C[C@H](NC(=O)OC(C)(C)C)C(=O)O/N=C1\c2ccccc2-c2c1c(N1CCN(c3ccccn3)CC1)nc1ccc(Br)cc21	6 µg/mL (≈ 9.12 µM)	100%	–	100%	–	66%	95%	48 h	1.7	–	480 h
CCC(=O)O/N=C1\c2ccccc2-c2c1c(N1CCN(c3ccccn3)CC1)nc1ccc(Br)cc21	3.13 µg/mL (≈ 5.77 µM)	83%	88%	81%	83%	13%	95%	144 h	2.7	>13	–
O=C(CCCCBr)O/N=C1\c2ccccc2-c2c1c(N1CCN(c3ccccn3)CC1)nc1ccc(Br)cc21	2.03 µg/mL (≈ 3.13 µM)	99%	94%	79%	80%	10%	95%	96 h	1.5	>20	–
